The text below walks through data of ChEMBL document CHEMBL2169880, “Synthesis of C-Pseudonucleosides Bearing Thiazolidin-4-one as a Novel Potential Immunostimulating Agent” (2011).

Test [1] is described as follows: (§1) Immunostimulating activity in BALb/c mouse splenocytes assessed as increase in concanavalin A-induced cell proliferation at 5 uM after 72 hrs by MTT assay. In kind it is functional, Splenocyte. Summed up: (§2)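 Mouse splenocytes co-treated with concanavalin A and compound at 5, 10, 25, 50 or 100 μM. Incubated 72 h at 37 °C under 5% CO₂, then proliferation read by MTT. Result expressed as % increase relative to Con A alone. Means ± SEM of at least three independent experiments.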
For orientation: Formazan colour is commonly taken as a measure of viable cells.

Test [2] is described as follows: Immunostimulating activity in BALb/c mouse splenocytes assessed as increase in concanavalin A-induced cell proliferation at 50 uM after 72 hrs by MTT assay. In kind it is functional, Splenocyte. The procedure, abridged:
as §2

The nature of test [3]: Immunostimulating activity in BALb/c mouse splenocytes assessed as increase in concanavalin A-induced cell proliferation at 25 uM after 72 hrs by MTT assay. The test is classed as functional, Splenocyte. The procedure, abridged:
as §2

The nature of test [4]: Immunostimulating activity in BALb/c mouse splenocytes assessed as increase in concanavalin A-induced cell proliferation at 100 uM after 72 hrs by MTT assay. In kind it is functional, Splenocyte. The procedure, abridged:
as §2

A short description of test [5]: Immunostimulating activity in BALb/c mouse splenocytes assessed as increase in concanavalin A-induced cell proliferation at 10 uM after 72 hrs by MTT assay. In kind it is functional, Splenocyte. The procedure, abridged:
as §2

The test system of test [6] is T-cell. Briefly: Immunostimulating activity in BALb/c mouse CD4+ T cells at 10 uM after 72 hrs by […]. In kind it is functional, cell-based. Summed up:
(§3)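 CD3+, CD4+ and CD8+ T cells and CD19+ B cells from splenocyte cultures quantified by flow cytometry. Compound at 5, 10 or 50 μM, compared with Con A-treated cells. Means ± SEM of at least three independent experiments.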

The test system of test [7] is Splenocyte. The test is described as follows: Immunostimulating activity in concanavalin A-stimulated BALb/c mouse splenocytes assessed as increase in IL2 secretion at 10 uM after 72 hrs by ELISA. The test is classed as functional. Summed up:
(§4)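 IL-4, IL-2 and IFN-γ measured by mouse ELISA in supernatants of total splenocyte cultures. Cultures contained concanavalin A (printed as 20 μM) plus compound at 5, 10 or 50 μM. Compared with Con A alone. Means ± SEM of at least three independent experiments.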
Background: ELISA stands for enzyme-linked immunosorbent assay.

The subject of test [8] is T-cell. Briefly: Immunostimulating activity in BALb/c mouse CD3+ T cells at 10 uM after 72 hrs by MTT assay. The test is classed as functional, cell-based.
Test [9] relates to Splenocyte. The test is described as follows: Immunostimulating activity in concanavalin A-stimulated BALb/c mouse splenocytes assessed as increase in IL4 secretion at 10 uM after 72 hrs by ELISA. In kind it is functional. Summed up: as §4
For test [10], the system named is T-cell. The test is described as follows: Immunostimulating activity in BALb/c mouse CD8+ T cells at 10 uM after 72 hrs by MTT assay. The test is classed as functional, cell-based.
Test [11] relates to Splenocyte. The test is described as follows: Immunostimulating activity in concanavalin A-stimulated BALb/c mouse splenocytes assessed as increase in IFNgamma secretion at 10 uM after 72 hrs by ELISA. In kind it is functional. Summed up:
as §4

The test system of test [12] is B. The test is described as follows: Immunostimulating activity in BALb/c mouse CD19+ B cells at 10 uM after 72 hrs by MTT assay. The test is classed as functional, cell-based.
Test [13] relates to Splenocyte. The test is described as follows: Immunostimulating activity in BALb/c mouse splenocytes assessed as cell proliferation at 5 to 100 uM after 72 hrs by MTT assay. The test is classed as functional, cell-based. The procedure, abridged:
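Mouse splenocytes exposed to compound without concanavalin A. Proliferation measured by MTT after 72 h at 37 °C, 5% CO₂.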

In test [14] the test system is T-cell. The test is described as follows: Immunostimulating activity in BALb/c mouse CD3+ T cells at 5 uM after 72 hrs by […]. The test is classed as functional, cell-based. Summed up:
as §3

The subject of test [15] is Splenocyte. Briefly: Immunostimulating activity in concanavalin A-stimulated BALb/c mouse splenocytes assessed as increase in IL4 secretion at 5 uM after 72 hrs by ELISA. The test is classed as functional. The procedure, abridged:
as §4

Test [16] deals with Splenocyte. The test is described as follows: Immunostimulating activity in concanavalin A-stimulated BALb/c mouse splenocytes assessed as increase in IL2 secretion at 5 uM after 72 hrs by ELISA. The test is classed as functional. Summed up:
as §4

Test [17] has as its system Splenocyte. Described as §1. In kind it is functional. Summed up:
as §2

Test [18] has as its system T-cell. The test is described as follows: Immunostimulating activity in BALb/c mouse CD8+ T cells at 5 uM after 72 hrs […]. In kind it is functional, cell-based. The procedure, abridged: as §3
In test [19] the test system is T-cell. Briefly: Immunostimulating activity in BALb/c mouse CD4+ T cells at 5 uM after 72 hrs by MTT assay. The test is classed as functional, cell-based.
For test [20], the system named is B. The test is described as follows: Immunostimulating activity in BALb/c mouse CD19+ B cells at 5 uM after 72 hrs […]. In kind it is functional, cell-based. Summed up: as §3
A short description of test [21]: Immunostimulating activity in BALb/c mouse splenocytes assessed as increase in LPS-induced cell proliferation at 5 uM after 72 hrs by MTT assay. In kind it is functional, Splenocyte. Summed up:
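Splenocyte proliferation induced by LPS, with compound added at 5 μM. Reported as % increase over LPS-treated cells. Means ± SEM of at least three independent experiments.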

For test [22], the system named is Splenocyte. Briefly: Immunostimulating activity in concanavalin A-stimulated BALb/c mouse splenocytes assessed as increase in IFNgamma secretion at 5 uM after 72 hrs by ELISA. In kind it is functional, cell-based. The procedure, abridged:
as §4

The test system of test [23] is Splenocyte. Briefly: Immunostimulating activity in concanavalin A-stimulated BALb/c mouse splenocytes assessed as increase in IL4 secretion at 50 uM after 72 hrs by ELISA. The test is classed as functional. The procedure, abridged:
as §4

Test [24] concerns Splenocyte. The test is described as follows: Immunostimulating activity in concanavalin A-stimulated BALb/c mouse splenocytes assessed as increase in IL2 secretion at 50 uM after 72 hrs by ELISA. In kind it is functional. Summed up: as §4
The subject of test [25] is B. The test is described as follows: Immunostimulating activity in BALb/c mouse CD19+ B cells at 50 uM after 72 hrs by MTT assay. In kind it is functional, cell-based.
Test [26] relates to T-cell. The test is described as follows: Immunostimulating activity in BALb/c mouse CD3+ T cells at 50 uM after 72 hrs by […]. In kind it is functional, cell-based. Summed up: as §3
Test [27] has as its system Splenocyte. The test is described as follows: Immunostimulating activity in concanavalin A-stimulated BALb/c mouse splenocytes assessed as increase in IFNgamma secretion at 50 uM after 72 hrs by ELISA. The test is classed as functional. Summed up:
as §4

For test [28], the system named is T-cell. Briefly: Immunostimulating activity in BALb/c mouse CD8+ T cells at 50 uM after 72 hrs by […]. The test is classed as functional, cell-based. Summed up: as §3
In test [29] the test system is T-cell. The test is described as follows: Immunostimulating activity in BALb/c mouse CD4+ T cells at 50 uM after 72 hrs by MTT assay. In kind it is functional, cell-based.

Active and inactive are the calls of the source. No cut-off for these calls is given here.

For the compound `CCCCCCCCN1C(=O)CS[C@@H]1[C@H]1O[C@H](CO)[C@@H](O)[C@@H]1O`, the Activity in test [1], in test [2], in test [3], in [4] and in test [5] was less than 50% in each case.
As for `CCCCCCCCCCCCCCCCCCN1C(=O)CS[C@H]1[C@H]1O[C@H](CO)[C@@H](O)[C@@H]1O`, the Activity in test [1], in test [2], in test [3], in test [4] and in test [5] was less than 50% in each case.
Consider `CCCCN1C(=O)CS[C@H]1[C@H]1O[C@H](CO)[C@@H](O)[C@@H]1O`, for which the Activity in [1], in [2], in test [3], in test [4] and in test [5] was less than 50% each time.
Take `CN1C(=O)CS[C@H]1[C@H]1O[C@H](CO)[C@@H](O)[C@@H]1O`: the outcome in test [6] and in test [8] was Active. Also, the Activity in [7] was found to be 78%; in test [1] it was 28%; in test [2], 35%; in test [9], 43%; in test [3], 138%; in test [4] it was 245%. Further, the Activity was 21% in test [11] and 290% in test [5]. In addition, the result in [10], in test [12] and in test [13] was inactive.
As to `O=C1CS[C@@H]([C@H]2O[C@H](CO)[C@@H](O)[C@@H]2O)N1c1ccccc1`, the result in [14], in test [17], in test [19] and in test [20] was Active. The Activity is recorded as 39% in test [15]; 99% in test [16]; less than 50% in test [2]; less than 50% in [3]; less than 50% in test [4]; 117% in test [21]. Besides, the Activity in [5] is less than 50%. Moreover, the result in test [18], in test [13] and in [22] was inactive.
Take `CCCCCCCCCCCCCCCCCCN1C(=O)CS[C@@H]1[C@H]1O[C@H](CO)[C@@H](O)[C@@H]1O`: the Activity in test [1], in test [2], in test [3], in [4] and in test [5] was less than 50% throughout.
In the case of `CCCCN1C(=O)CS[C@@H]1[C@H]1O[C@H](CO)[C@@H](O)[C@@H]1O`, the Activity in test [1], in test [2], in [3], in test [4] and in [5] was less than 50% in each case.
With `O=C1CS[C@H]([C@H]2O[C@H](CO)[C@@H](O)[C@@H]2O)N1c1ccccc1`, the result in test [14], in test [19] and in test [20] was Active. The Activity was 41% in test [15]; 138% in test [16]; 166% in test [1]; 171% in test [2]; less than 50% in test [3]; 238% in test [21]. Further, the Activity in test [5] is reported as less than 50%. Besides, the result in test [18], in test [13] and in [22] was inactive.
Take `CCCCCCCCN1C(=O)CS[C@H]1[C@H]1O[C@H](CO)[C@@H](O)[C@@H]1O`: the Activity in test [1], in [2], in test [3], in [4] and in [5] was less than 50% each time.
On to `CN1C(=O)CS[C@@H]1[C@H]1O[C@H](CO)[C@@H](O)[C@@H]1O`, for which the Activity in [23] was 42%; in test [24] it was 37%; in test [1], 111%; in test [2] it was 327%; in test [3], 91%; in test [27] it was 30%. Moreover, the values for the Activity in [4] and in test [5] were 230% and 98%, respectively. Besides, the outcome in test [25], in test [28] and in [13] was inactive. Further, the outcome in test [26] and in test [29] was Active.
